PMC7379261 (Journal of Peptide Science, 2020)
Values after ≈ are worked out from the molar mass of the structure shown. Where a SMILES comes first, the peptide text is derived from it. The star is where a group is joined. hSer(lactone) = O=C1OCC[C@@H]1N*

Assays:
[1] = test system: five pathogenic bacterial strains, including three Gram‐positive and two Gram‐negative strains; assay: Antimicrobial assay; type: cell-based; details: read-out: MIC against all pathogenic bacterial strains tested
How it was run: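 Broth microdilution MIC of a recombinant test peptide (RP-HPLC purified, >95%). E. coli ATCC 12014, S. aureus ATCC 25923, P. acnes ATCC 6919, P. gingivalis ATCC 33277 and S. mutans ATCC 25175 were grown overnight at 37°C in LB or BHI and diluted in the same medium. Serial peptide dilutions were mixed 1:1 with bacteria (final 5 × 10^4 CFU/mL) and incubated 37°C, 24 h. Ampicillin and magainin-2 were positive controls. Three independent repeats, mean ± SD.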

[2] = test system: Staphylococcus aureus strain; type: cell-based; details: aqueous peptide solution (10 μg/mL) heated at 100°C for 60 min, cooled 30 min
[3] = Degradation assay with resting cell suspensions; type: in vitro ADME, Lactobacillus plantarum subsp. plantarum; details: pH 7
How it was run: (§1)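 Resting-cell peptidase assay. Mid-exponential cultures (OD600 = 0.5) were pelleted at 10,000 g, 15 min, 4°C, washed twice and resuspended 20-fold concentrated in 10 mmol/L phosphate buffer, pH 7.0. Test peptide solution (400 μg/mL) was mixed 1:1 with cells (final 10^8 CFU/mL) and incubated at 37°C, sampled at 30 and 60 min (also 4 h for L. plantarum). Read-out was RP-HPLC peptide remaining versus a no-bacteria control; fragments were identified by LC-MS/MS.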

Staphylococcus aureus = type: cell-based; details: S. aureus; LB at pH 3.7–8.7
[4] = Degradation assay with resting cell suspensions; type: in vitro ADME; details: resting cell suspension of Staphylococcus aureus ATCC 25923, pH 7
How it was run: as §1

Structure (SMILES)	MIC [1]	MIC against S. aureus strain under the conditions of heat treatment [2]	metabolised at 1 h, 200 μg/mL [3]	MIC within the limits of pH (3.7–8.7) solutions (Staphylococcus aureus)	metabolised at 1 h, 200 μg/mL [4]
CC1(C)S[C@@H]2[C@H](NC(=O)[C@H](N)c3ccccc3)C(=O)N2[C@H]1C(=O)O [Ampicillin, ampicillin]	5 to 7.5 mg/L (≈ 14.3 to 21.5 µM)	–	–	–	–
CC[C@H](C)[C@H](NC(=O)[C@H](Cc1c[nH]c2ccccc12)NC(=O)[C@H](CCC(=O)O)NC(=O)[C@H](CCCCN)NC(=O)[C@@H](NC(=O)[C@H](CCCCN)NC(=O)[C@@H](N)CC(N)=O)C(C)C)C(=O)N[C@@H](CCCCN)C(=O)N[C@@H](Cc1ccc(O)cc1)C(=O)N[C@@H](CC(C)C)C(=O)N[C@@H](CCCCN)C(=O)N[C@@H](CO)C(=O)N[C@@H](CC(C)C)C(=O)N[C@@H](Cc1ccccc1)C(=O)N[C@@H](CO)C(=O)N[C@H]1CCOC1=O [LPcin‐YK3] (H-NKVKEWIKYLKSLFS-{hSer(lactone)})	–	0.62 mg/L	~79.3%	0.62 μg/mL	10.8%
